According to ChEMBL document CHEMBL1137812, “Leishmanicidal and antiplasmodial activity of constituents of Smirnowia iranica” (J Nat Prod, 2002):

Tests used:
[1] = tested on: Leishmania donovani; assay: Antileishmanial activity against Leishmania donovani LV9 promastigotes after 96 hrs by MTT assay; format: functional, organism-based; settings: LV9, 96 h
Procedure, shortened: (§1)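 Promastigotes recovered from liquid-nitrogen cryopreservation were exposed to compounds for 96 h. Parasite viability was read by MTT.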

[2] = tested on: Leishmania infantum; assay: Antileishmanial activity against Leishmania infantum D.SCH promastigotes after 96 hrs by MTT assay; format: functional, organism-based; procedure, shortened: as §1
[3] = tested on: Leishmania major; assay: Antileishmanial activity against Leishmania major LV39 promastigotes after 96 hrs by MTT assay; format: functional, organism-based; settings: LV39, 96 h; procedure, shortened: as §1
[4] = tested on: Leishmania donovani; assay: Antileishmanial activity against Leishmania donovani LV9 amastigotes infected in mouse RAW 264.7 cells after 72 hrs by MTT assay; format: functional, organism-based
Procedure, shortened: (§2)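 RAW 264.7 macrophages infected in vitro with stationary-phase promastigotes, seeded at 1 × 10^5 cells per well in RPMI with 10% fetal calf serum and held 24 h at 37 °C for amastigote transformation. Compounds added, duplicate wells, 72 h at 37 °C. Cells lysed with 0.008% SDS, then post-lysis medium added and plates held 3-4 days at 25 °C. Recovered promastigotes quantified by MTT.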

[5] = tested on: Leishmania infantum; assay: Antileishmanial activity against Leishmania infantum D.SCH amastigotes infected in mouse RAW 264.7 cells after 72 hrs by MTT assay; format: functional, organism-based; procedure, shortened: as §2
[6] = tested on: RAW264.7; assay: Cytotoxicity against mouse macrophage RAW264.7 cells after 48 hrs by MTT assay; format: cell-based; settings: RAW264.7, 48 h
Procedure, shortened: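 Noninfected RAW 264.7 cells were run in parallel with the intracellular amastigote assay and exposed to compounds for 48 h. Viable cells were quantified by MTT.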

[7] = Toxicity in human erythrocytes assessed as morphological changes up to 67 uM after 48 hrs by Giemsa staining; format: cell-based; settings: erythrocyte
[8] = tested on: Plasmodium falciparum; assay: Antiplasmodial activity against chloroquine-sensitive Plasmodium falciparum 3D7 after 48 hrs as reduced [3H]phenylalanine uptake
[9] = Toxicity in human erythrocytes assessed as morphological changes at IC50 after 48 hrs by Giemsa staining; format: cell-based; settings: erythrocyte
[10] = Toxicity in human erythrocytes assessed as formation of echinocytes and ghost cells at 130 to 300 uM after 48 hrs by Giemsa staining; format: cell-based; settings: erythrocyte

SMILES | IC50 [8] | IC50 [1] | IC50 [2] | IC50 [3] | IC50 [4] | IC50 [5] | IC50 [6] | Activity [7] | Activity [9] | Activity [10]
COc1ccc([C@@H]2COc3c(ccc4c3C=CC(C)(C)O4)C2)c(OC)c1O [GLYASPERIN H] | 33.3 µM | 25.3 µM | 14.2 µM | 23.7 µM | 77 µM | 89 µM | 172 µM | – | Non-toxic | Toxic
C/C=C/c1cc(OC)c(OC)c(O)c1OC | > 200 µM | 232 µM | 198 µM | 387 µM | 589 µM | > 800 µM | 125 µM | – | – | –
C/C=C/C1=C(OC)C(=O)C(OC)=C(OC)C1=O | > 200 µM | 97 µM | 74 µM | 72 µM | > 800 µM | > 800 µM | 256 µM | – | – | –
C[C@@H]1[C@H](O)[C@@H](C)/C=C/C=C/C=C/C=C/C=C/C=C/C=C/[C@H](O[C@@H]2O[C@H](C)[C@@H](O)[C@H](N)[C@@H]2O)C[C@@H]2O[C@](O)(C[C@@H](O)C[C@@H](O)[C@H](O)CC[C@@H](O)C[C@@H](O)CC(=O)O[C@H]1C)C[C@H](O)[C@H]2C(=O)O [AMPHOTERICIN B] | – | – | 0.02 µM | 0.03 µM | 0.04 µM | 0.04 µM | – | – | – | –
C/C=C/c1cc(O)c(OC)c(OC)c1 | > 200 µM | 395 µM | 267 µM | 372 µM | > 800 µM | > 800 µM | 281 µM | – | – | –

Further lines, with some results ahead:

IC50 [8] | SMILES | IC50 [1] | IC50 [2] | IC50 [3] | IC50 [4] | IC50 [5] | IC50 [6] | Activity [7] | Activity [9] | Activity [10]
10.3 µM | COc1ccc([C@@H]2COc3c(ccc(O)c3CC=C(C)C)C2)c(OC)c1O | 6.9 µM | 9.2 µM | 7.9 µM | 99 µM | 109 µM | 218 µM | Non-toxic | – | –
57.6 µM | COc1ccc([C@@H]2COc3c(ccc4occc34)C2)c(OC)c1O [SMIRANICIN] | 22.9 µM | 11.3 µM | 17.4 µM | 112 µM | 81 µM | 193 µM | – | Non-toxic | Toxic
